This is an account of results in ChEMBL document CHEMBL1154352, “Toll-like receptor 7 selective synthetic oligoribonucleotide agonists: synthesis and structure-activity relationship studies” (J Med Chem, 2009).

Data set [1] can be described thus: Metabolic stability in human serum assessed as full length product remaining after 10 mins by HPLC. The data set is classed as ADME, cell-free. Conditions: read-out: Stability. The procedure, abridged: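 About 0.5 A260 units compound in 1% human serum in PBS, 37 °C; aliquot taken at 10 min, analysed by anion-exchange HPLC for percent intact full-length product.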

Data set [2] concerns the target T1, Toll-like receptor 8 (Homo sapiens) (UniProt Q9NR97).
T1 sequence (whole entry): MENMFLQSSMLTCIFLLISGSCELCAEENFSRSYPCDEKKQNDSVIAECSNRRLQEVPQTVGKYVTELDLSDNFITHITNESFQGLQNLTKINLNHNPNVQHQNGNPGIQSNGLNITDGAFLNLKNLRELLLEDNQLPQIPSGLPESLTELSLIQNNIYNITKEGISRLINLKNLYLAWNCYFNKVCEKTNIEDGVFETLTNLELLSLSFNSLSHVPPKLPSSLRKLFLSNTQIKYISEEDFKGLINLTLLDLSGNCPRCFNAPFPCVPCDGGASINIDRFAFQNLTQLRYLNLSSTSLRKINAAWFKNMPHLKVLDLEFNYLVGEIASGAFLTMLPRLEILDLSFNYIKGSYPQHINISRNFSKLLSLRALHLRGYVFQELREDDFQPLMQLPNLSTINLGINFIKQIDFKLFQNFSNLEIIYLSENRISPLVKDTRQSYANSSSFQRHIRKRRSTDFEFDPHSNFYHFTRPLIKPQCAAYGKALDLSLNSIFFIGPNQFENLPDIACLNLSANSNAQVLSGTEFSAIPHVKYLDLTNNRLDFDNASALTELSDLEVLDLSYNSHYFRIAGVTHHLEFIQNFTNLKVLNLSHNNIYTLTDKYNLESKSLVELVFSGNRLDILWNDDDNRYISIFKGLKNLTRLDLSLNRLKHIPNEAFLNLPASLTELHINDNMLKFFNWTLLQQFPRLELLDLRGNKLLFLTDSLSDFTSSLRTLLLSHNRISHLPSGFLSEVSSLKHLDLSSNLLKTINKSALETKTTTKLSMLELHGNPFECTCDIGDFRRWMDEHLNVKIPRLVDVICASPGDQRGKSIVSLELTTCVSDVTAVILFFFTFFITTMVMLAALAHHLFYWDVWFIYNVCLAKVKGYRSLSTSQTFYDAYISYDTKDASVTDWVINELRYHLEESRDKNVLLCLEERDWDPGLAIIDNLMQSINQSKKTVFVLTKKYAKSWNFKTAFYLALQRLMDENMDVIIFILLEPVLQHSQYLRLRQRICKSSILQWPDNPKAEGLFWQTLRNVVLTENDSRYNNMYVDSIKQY
As to the kind of experiment: Activation of human TLR8 expressed in HEK293XL assessed as fold induction of NF-kappaB activity at 50 ug/ml after 18 hrs by reporter gene assay relative to control. The gist of the method: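 HEK293 cells stably expressing human TLR7 or TLR8, transiently transfected with SEAP reporter plasmid; medium replaced, SIMRA compounds added, 18 h incubation. Supernatant SEAP measured by QuantiBlue; expressed as fold increase in NF-κB activity over PBS control. Tabulated data at 50 μg/mL, representative of three independent experiments.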

The next data set is filed under the species Homo sapiens. Kind of data set: Ratio of human TLR7 activity to human TLR8 activity. The procedure, abridged:
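TLR7/TLR8 ratio computed from fold NF-κB (SEAP reporter) activation in HEK293 cells stably expressing human TLR7 versus TLR8, compounds at 50 μg/mL, 18 h exposure; representative of three independent experiments.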

For data set [3], the target named is Toll-like receptor 3 (Homo sapiens) (UniProt O15455). As to the kind of experiment: Activation of human TLR3 expressed in HEK293 assessed as induction of NF-kappaB activity reporter gene assay. The data set is classed as cell-based.

Structures are written as SMILES. The source made the active and inactive calls. The calls are words filed in the database; no cut-off is given here.

Chain of Toll-like receptor 3 (Homo sapiens) (O15455 whole entry): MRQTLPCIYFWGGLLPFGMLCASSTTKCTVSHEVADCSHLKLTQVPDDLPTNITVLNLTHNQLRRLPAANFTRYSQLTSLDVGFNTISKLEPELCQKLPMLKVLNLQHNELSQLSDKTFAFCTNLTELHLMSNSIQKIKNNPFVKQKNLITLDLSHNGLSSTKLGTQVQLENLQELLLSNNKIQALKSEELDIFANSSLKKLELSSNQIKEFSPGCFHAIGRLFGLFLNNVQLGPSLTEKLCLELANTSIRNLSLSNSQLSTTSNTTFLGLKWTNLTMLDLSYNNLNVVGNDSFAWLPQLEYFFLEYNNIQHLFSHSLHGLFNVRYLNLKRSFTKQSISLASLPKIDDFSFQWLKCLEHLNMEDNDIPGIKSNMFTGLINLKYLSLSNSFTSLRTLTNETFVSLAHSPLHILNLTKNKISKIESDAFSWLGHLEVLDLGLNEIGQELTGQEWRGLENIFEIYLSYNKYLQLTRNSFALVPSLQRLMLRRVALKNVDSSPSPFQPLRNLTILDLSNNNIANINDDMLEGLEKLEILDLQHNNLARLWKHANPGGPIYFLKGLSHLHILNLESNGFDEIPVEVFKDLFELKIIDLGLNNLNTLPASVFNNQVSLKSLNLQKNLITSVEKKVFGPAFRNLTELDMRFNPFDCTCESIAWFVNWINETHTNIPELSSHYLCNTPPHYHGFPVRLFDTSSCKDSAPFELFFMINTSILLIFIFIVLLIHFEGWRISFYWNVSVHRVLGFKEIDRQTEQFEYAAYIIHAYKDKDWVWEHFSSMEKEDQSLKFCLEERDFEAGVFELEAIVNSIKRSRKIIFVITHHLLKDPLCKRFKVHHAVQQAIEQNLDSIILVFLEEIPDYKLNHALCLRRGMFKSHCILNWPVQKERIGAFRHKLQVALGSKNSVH

`Nc1ccn([C@@H]2O[C@H](COP(=O)(S)O[C@H]3[C@@H](O)[C@H](n4cnc5c(N)ncnc54)O[C@@H]3CO)[C@@H](OP(=O)(S)OC[C@H]3O[C@@H](n4ccc(=O)[nH]c4=O)[C@H](O)[C@@H]3OP(=O)(S)OC[C@H]3O[C@@H](n4ccc(=O)[nH]c4=O)[C@H](O)[C@@H]3OP(=O)(S)OC[C@H]3O[C@@H](n4ccc5c(=O)[nH]c(N)nc54)[C@H](O)[C@@H]3OP(=O)(S)OC[C@H]3O[C@@H](n4cnc5c(N)ncnc54)[C@H](O)[C@@H]3OP(=O)(S)OC[C@H]3O[C@@H](n4cnc5c(N)ncnc54)[C@H](O)[C@@H]3OP(=O)(S)OC[C@H]3O[C@@H](n4ccc(N)nc4=O)[C@H](O)[C@@H]3OP(=O)(S)OC[C@H]3O[C@@H](n4ccc(=O)[nH]c4=O)[C@H](O)[C@@H]3OP(=O)(S)OC[C@H]3O[C@@H](n4ccc(=O)[nH]c4=O)[C@H](O)[C@@H]3OP(=O)(S)OC[C@H]3O[C@@H](n4ccc5c(=O)[nH]c(N)nc54)[C@H](O)[C@@H]3OP(=O)(S)OCC(O)COP(=O)(S)O[C@H]3[C@@H](O)[C@H](n4ccc5c(=O)[nH]c(N)nc54)O[C@@H]3COP(=O)(S)O[C@H]3[C@@H](O)[C@H](n4ccc(=O)[nH]c4=O)O[C@@H]3COP(=O)(S)O[C@H]3[C@@H](O)[C@H](n4ccc(=O)[nH]c4=O)O[C@@H]3COP(=O)(S)O[C@H]3[C@@H](O)[C@H](n4ccc(N)nc4=O)O[C@@H]3COP(=O)(S)O[C@H]3[C@@H](O)[C@H](n4cnc5c(N)ncnc54)O[C@@H]3COP(=O)(S)O[C@H]3[C@@H](O)[C@H](n4cnc5c(N)ncnc54)O[C@@H]3COP(=O)(S)O[C@H]3[C@@H](O)[C@H](n4ccc5c(=O)[nH]c(N)nc54)O[C@@H]3COP(=O)(S)O[C@H]3[C@@H](O)[C@H](n4ccc(=O)[nH]c4=O)O[C@@H]3COP(=O)(S)O[C@H]3[C@@H](O)[C@H](n4ccc(=O)[nH]c4=O)O[C@@H]3COP(=O)(S)O[C@H]3[C@@H](O)[C@H](n4ccc(N)nc4=O)O[C@@H]3COP(=O)(S)O[C@H]3[C@@H](O)[C@H](n4cnc5c(N)ncnc54)O[C@@H]3CO)[C@H]2O)c(=O)n1` (some centres not stated): in data set [1], the remaining at 10 min was 84%. Moreover, the fold change (FC) in data set [2] was 4.9. Besides, in the data set listed under Homo sapiens, the Ratio was found to be 3. The result in data set [3] was inactive.
In the case of `Nc1ccn([C@@H]2O[C@H](COP(=O)(S)O[C@H]3[C@@H](O)[C@H](n4ccc(N)nc4=O)O[C@@H]3COP(=O)(S)O[C@H]3[C@@H](O)[C@H](n4cnc5c(N)ncnc54)O[C@@H]3COP(=O)(S)O[C@H]3[C@@H](O)[C@H](n4ccc5c(=O)[nH]c(N)nc54)O[C@@H]3COP(=O)(S)O[C@H]3[C@@H](O)[C@H](n4ccc(=O)[nH]c4=O)O[C@@H]3COP(=O)(S)O[C@H]3[C@@H](O)[C@H](n4ccc(=O)[nH]c4=O)O[C@@H]3COP(=O)(S)O[C@H]3[C@@H](O)[C@H](n4ccc(N)nc4=O)O[C@@H]3COP(=O)(S)O[C@H]3[C@@H](O)[C@H](n4cnc5c(N)ncnc54)O[C@@H]3CO)[C@@H](OP(=O)(S)OC[C@H]3O[C@@H](n4ccc(=O)[nH]c4=O)[C@H](O)[C@@H]3OP(=O)(S)OC[C@H]3O[C@@H](n4ccc(=O)[nH]c4=O)[C@H](O)[C@@H]3OP(=O)(S)OC[C@H]3O[C@@H](n4ccc(=O)[nH]c4=O)[C@H](O)[C@@H]3OP(=O)(S)OCC(O)COP(=O)(S)O[C@H]3[C@@H](O)[C@H](n4ccc(=O)[nH]c4=O)O[C@@H]3COP(=O)(S)O[C@H]3[C@@H](O)[C@H](n4ccc(=O)[nH]c4=O)O[C@@H]3COP(=O)(S)O[C@H]3[C@@H](O)[C@H](n4ccc(=O)[nH]c4=O)O[C@@H]3COP(=O)(S)O[C@H]3[C@@H](O)[C@H](n4ccc(N)nc4=O)O[C@@H]3COP(=O)(S)O[C@H]3[C@@H](O)[C@H](n4ccc(N)nc4=O)O[C@@H]3COP(=O)(S)O[C@H]3[C@@H](O)[C@H](n4cnc5c(N)ncnc54)O[C@@H]3COP(=O)(S)O[C@H]3[C@@H](O)[C@H](n4ccc5c(=O)[nH]c(N)nc54)O[C@@H]3COP(=O)(S)O[C@H]3[C@@H](O)[C@H](n4ccc(=O)[nH]c4=O)O[C@@H]3COP(=O)(S)O[C@H]3[C@@H](O)[C@H](n4ccc(=O)[nH]c4=O)O[C@@H]3COP(=O)(S)O[C@H]3[C@@H](O)[C@H](n4ccc(N)nc4=O)O[C@@H]3COP(=O)(S)O[C@H]3[C@@H](O)[C@H](n4cnc5c(N)ncnc54)O[C@@H]3CO)[C@H]2O)c(=O)n1` (some centres not stated), the remaining at 10 min in data set [1] came to 72%. For the same compound, in data set [2], the fold change (FC) amounted to 1.8. Moreover, the Ratio in the data set filed under Homo sapiens was determined as 12.9. Besides, the result in data set [3] was inactive.
The like results for `Nc1ccn([C@@H]2O[C@H](COP(=O)(S)O[C@H]3[C@@H](O)[C@H](n4cnc5c(N)ncnc54)O[C@@H]3COP(=O)(S)O[C@H]3[C@@H](O)[C@H](n4ccc5c(=O)[nH]c(N)nc54)O[C@@H]3COP(=O)(S)O[C@H]3[C@@H](O)[C@H](n4ccc(=O)[nH]c4=O)O[C@@H]3CO)[C@@H](OP(=O)(S)OC[C@H]3O[C@@H](n4ccc5c(=O)[nH]c(N)nc54)[C@H](O)[C@@H]3OP(=O)(S)OC[C@H]3O[C@@H](n4cnc5c(N)ncnc54)[C@H](O)[C@@H]3OC[C@H]3O[C@@H](n4ccc(=O)[nH]c4=O)[C@H](O)[C@@H]3OP(=O)(S)ON[C@H]3O[C@@H](n4ccc5c(=O)[nH]c(N)nc54)[C@H](O)[C@@H]3OP(=O)(S)OC[C@H]3O[C@@H](n4cnc5c(N)ncnc54)[C@H](O)[C@@H]3OP(=O)(S)OC[C@H]3O[C@@H](n4ccc(=O)[nH]c4=O)[C@H](O)[C@@H]3OP(=O)(S)OC[C@H]3O[C@@H](n4ccc(=O)[nH]c4=O)[C@H](O)[C@@H]3OP(=O)(S)OCC(O)COP(=O)(S)O[C@H]3[C@@H](O)[C@H](n4ccc(=O)[nH]c4=O)O[C@@H]3COP(=O)(S)O[C@H]3[C@@H](O)[C@H](n4ccc(=O)[nH]c4=O)O[C@@H]3COP(=O)(S)O[C@H]3[C@@H](O)[C@H](n4cnc5c(N)ncnc54)O[C@@H]3COP(=O)(S)O[C@H]3[C@@H](O)[C@H](n4ccc5c(=O)[nH]c(N)nc54)O[C@@H]3NOP(=O)(S)O[C@H]3[C@@H](O)[C@H](n4ccc(=O)[nH]c4=O)O[C@@H]3CO[C@H]3[C@@H](O)[C@H](n4cnc5c(N)ncnc54)O[C@@H]3COP(=O)(S)O[C@H]3[C@@H](O)[C@H](n4ccc5c(=O)[nH]c(N)nc54)O[C@@H]3COP(=O)(S)O[C@H]3[C@@H](O)[C@H](n4ccc(N)nc4=O)O[C@@H]3COP(=O)(S)O[C@H]3[C@@H](O)[C@H](n4cnc5c(N)ncnc54)O[C@@H]3COP(=O)(S)O[C@H]3[C@@H](O)[C@H](n4ccc5c(=O)[nH]c(N)nc54)O[C@@H]3COP(=O)(S)O[C@H]3[C@@H](O)[C@H](n4ccc(=O)[nH]c4=O)O[C@@H]3CO)[C@H]2O)c(=O)n1` (some centres not stated) were, in that order, 86%, 4.6, 4 and “inactive”.
